Columns and labels:
Assay type in all cases: functional
Enterobacter cloacae [1] = experiment: Antimicrobial activity against Enterobacter cloacae isolate 656 containing PFGE genetic clone A expressing beta-lactamase KPC-2 and SHV-12 gene by Etest in presence of beta-lactamase inhibitor Tazobactam
How it was run: (§1)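 Clinical carbapenem-resistant, blaKPC-2-carrying E. cloacae isolates; MIC read by Etest. Clonal relatedness typed by PFGE after SpeI (20 U) digestion of genomic DNA on a CHEF-DR III system. qnr genes, and aac(6′)-Ib-cr by PCR with BtsCI digestion, detected from cell-lysate templates.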

Enterobacter cloacae [2] = experiment: Antimicrobial activity against Enterobacter cloacae isolate 649 containing PFGE genetic clone B expressing qnrB2 and beta-lactamase KPC-2 and SHV-12 gene by Etest in presence of beta-lactamase inhibitor Tazobactam; how it was run: as §1
Enterobacter cloacae [3] = experiment: Antimicrobial activity against Enterobacter cloacae isolate 658 containing PFGE genetic clone B expressing qnrB2 and beta-lactamase KPC-2 and SHV-12 gene by Etest in presence of beta-lactamase inhibitor Tazobactam; how it was run: as §1
Enterobacter cloacae [4] = experiment: Antimicrobial activity against Enterobacter cloacae isolate 781 containing PFGE genetic clone B expressing qnrB2 and beta-lactamase KPC-2 and SHV-12 gene by Etest in presence of beta-lactamase inhibitor Tazobactam; how it was run: as §1
Enterobacter cloacae [5] = experiment: Antimicrobial activity against Enterobacter cloacae isolate 837 containing PFGE genetic clone B expressing qnrB2 and beta-lactamase KPC-2 and SHV-12 gene by Etest in presence of beta-lactamase inhibitor Tazobactam; how it was run: as §1
Enterobacter cloacae [6] = experiment: Antimicrobial activity against Enterobacter cloacae isolate 4469 containing PFGE genetic clone C expressing qnrB2 and beta-lactamase KPC-2 and SHV-12 gene by Etest in presence of beta-lactamase inhibitor Tazobactam
Escherichia coli [7] = experiment: Antimicrobial activity against Escherichia coli T-622 harboring expressing qnrB2 and beta-lactamase KPC-2 and SHV-12 gene by Etest in presence of beta-lactamase inhibitor Tazobactam
Escherichia coli [8] = experiment: Antimicrobial activity against Escherichia coli T-625 harboring expressing qnrB2 and beta-lactamase KPC-2 and SHV-12 gene by Etest in presence of beta-lactamase inhibitor Tazobactam
Escherichia coli [9] = experiment: Antimicrobial activity against Escherichia coli T-781 harboring expressing qnrB2 and beta-lactamase KPC-2 and SHV-12 gene by Etest in presence of beta-lactamase inhibitor Tazobactam
Escherichia coli [10] = experiment: Antimicrobial activity against Escherichia coli GeneHogs by Etest in presence of beta-lactamase inhibitor Tazobactam
How it was run: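 Recipient is E. coli GeneHogs (recA1), electroporated with plasmid DNA from clinical isolates. Transformants were selected on LB agar with 100 μg/ml ampicillin and PCR-screened for blaKPC, blaSHV and qnr genes. MIC read by Etest.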

Enterobacter cloacae [11] = experiment: Antimicrobial activity against Enterobacter cloacae isolate 1 containing PFGE genetic clone A expressing qnrB2 and beta-lactamase KPC-2 and SHV-12 gene by Etest
Enterobacter cloacae [12] = experiment: Antimicrobial activity against Enterobacter cloacae isolate 18 containing PFGE genetic clone A expressing qnrB2 and beta-lactamase KPC-2 and SHV-12 gene by Etest
Enterobacter cloacae [13] = experiment: Antimicrobial activity against Enterobacter cloacae isolate 140 containing PFGE genetic clone A expressing beta-lactamase KPC-2 and SHV-12 gene by Etest
Enterobacter cloacae [14] = experiment: Antimicrobial activity against Enterobacter cloacae isolate 151 containing PFGE genetic clone A expressing qnrB2 and beta-lactamase KPC-2 gene by Etest
Enterobacter cloacae [15] = experiment: Antimicrobial activity against Enterobacter cloacae isolate 185 containing PFGE genetic clone A expressing qnrB2 aac(6')-Ib-cr and beta-lactamase KPC-2 and SHV-12 gene by Etest
Enterobacter cloacae [16] = experiment: Antimicrobial activity against Enterobacter cloacae isolate 293 containing PFGE genetic clone A expressing qnrB2 and beta-lactamase KPC-2 and SHV-12 gene by Etest
Enterobacter cloacae [17] = experiment: Antimicrobial activity against Enterobacter cloacae isolate 533 containing PFGE genetic clone A expressing qnrB2 and beta-lactamase KPC-2 and SHV-12 gene by Etest
Enterobacter cloacae [18] = experiment: Antimicrobial activity against Enterobacter cloacae isolate 622 containing PFGE genetic clone A expressing qnrB2 and beta-lactamase KPC-2 and SHV-12 gene by Etest
Enterobacter cloacae [19] = experiment: Antimicrobial activity against Enterobacter cloacae isolate 625 containing PFGE genetic clone A expressing qnrB2 and beta-lactamase KPC-2 and SHV-12 gene by Etest
Enterobacter cloacae [20] = experiment: Antimicrobial activity against Enterobacter cloacae isolate 656 containing PFGE genetic clone A expressing beta-lactamase KPC-2 and SHV-12 gene by Etest
Enterobacter cloacae [21] = experiment: Antimicrobial activity against Enterobacter cloacae isolate 649 containing PFGE genetic clone B expressing qnrB2 and beta-lactamase KPC-2 and SHV-12 gene by Etest
Enterobacter cloacae [22] = experiment: Antimicrobial activity against Enterobacter cloacae isolate 658 containing PFGE genetic clone B expressing qnrB2 and beta-lactamase KPC-2 and SHV-12 gene by Etest
Enterobacter cloacae [23] = experiment: Antimicrobial activity against Enterobacter cloacae isolate 781 containing PFGE genetic clone B expressing qnrB2 and beta-lactamase KPC-2 and SHV-12 gene by Etest
Enterobacter cloacae [24] = experiment: Antimicrobial activity against Enterobacter cloacae isolate 837 containing PFGE genetic clone B expressing qnrB2 and beta-lactamase KPC-2 and SHV-12 gene by Etest
Enterobacter cloacae [25] = experiment: Antimicrobial activity against Enterobacter cloacae isolate 4469 containing PFGE genetic clone C expressing qnrB2 and beta-lactamase KPC-2 and SHV-12 gene by Etest
Escherichia coli [26] = experiment: Antimicrobial activity against Escherichia coli T-622 harboring expressing qnrB2 and beta-lactamase KPC-2 and SHV-12 gene by Etest
How it was run: (§2)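 MIC read by Etest. Strains are E. coli GeneHogs (recA1) transformants. Plasmid DNA from clinical E. cloacae isolates was introduced by electroporation. Transformants were selected on LB agar with 100 μg/ml ampicillin, then PCR-screened for blaKPC, blaSHV and qnr genes.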

Escherichia coli [27] = experiment: Antimicrobial activity against Escherichia coli T-625 harboring expressing qnrB2 and beta-lactamase KPC-2 and SHV-12 gene by Etest; how it was run: as §2
Escherichia coli [28] = experiment: Antimicrobial activity against Escherichia coli T-781 harboring expressing qnrB2 and beta-lactamase KPC-2 and SHV-12 gene by Etest; how it was run: as §2
Escherichia coli [29] = experiment: Antimicrobial activity against Escherichia coli GeneHogs by Etest
How it was run: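 MIC read by Etest on the plasmid-free electroporation recipient, E. coli GeneHogs (recA1 mutant).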

Enterobacter cloacae [30] = experiment: Antimicrobial activity against Enterobacter cloacae isolate 1 containing PFGE genetic clone A expressing qnrB2 and beta-lactamase KPC-2 and SHV-12 gene by Etest in presence of beta-lactamase inhibitor Tazobactam; how it was run: as §1
Enterobacter cloacae [31] = experiment: Antimicrobial activity against Enterobacter cloacae isolate 18 containing PFGE genetic clone A expressing qnrB2 and beta-lactamase KPC-2 and SHV-12 gene by Etest in presence of beta-lactamase inhibitor Tazobactam; how it was run: as §1
Enterobacter cloacae [32] = experiment: Antimicrobial activity against Enterobacter cloacae isolate 140 containing PFGE genetic clone A expressing beta-lactamase KPC-2 and SHV-12 gene by Etest in presence of beta-lactamase inhibitor Tazobactam; how it was run: as §1
Enterobacter cloacae [33] = experiment: Antimicrobial activity against Enterobacter cloacae isolate 151 containing PFGE genetic clone A expressing qnrB2 and beta-lactamase KPC-2 gene by Etest in presence of beta-lactamase inhibitor Tazobactam; how it was run: as §1
Enterobacter cloacae [34] = experiment: Antimicrobial activity against Enterobacter cloacae isolate 185 containing PFGE genetic clone A expressing qnrB2 aac(6')-Ib-cr and beta-lactamase KPC-2 and SHV-12 gene by Etest in presence of beta-lactamase inhibitor Tazobactam; how it was run: as §1
Enterobacter cloacae [35] = experiment: Antimicrobial activity against Enterobacter cloacae isolate 293 containing PFGE genetic clone A expressing qnrB2 and beta-lactamase KPC-2 and SHV-12 gene by Etest in presence of beta-lactamase inhibitor Tazobactam; how it was run: as §1
Enterobacter cloacae [36] = experiment: Antimicrobial activity against Enterobacter cloacae isolate 533 containing PFGE genetic clone A expressing qnrB2 and beta-lactamase KPC-2 and SHV-12 gene by Etest in presence of beta-lactamase inhibitor Tazobactam; how it was run: as §1
Enterobacter cloacae [37] = experiment: Antimicrobial activity against Enterobacter cloacae isolate 622 containing PFGE genetic clone A expressing qnrB2 and beta-lactamase KPC-2 and SHV-12 gene by Etest in presence of beta-lactamase inhibitor Tazobactam; how it was run: as §1
Enterobacter cloacae [38] = experiment: Antimicrobial activity against Enterobacter cloacae isolate 625 containing PFGE genetic clone A expressing qnrB2 and beta-lactamase KPC-2 and SHV-12 gene by Etest in presence of beta-lactamase inhibitor Tazobactam; how it was run: as §1

Measured: MIC

CCN1CCN(C(=O)N[C@@H](C(=O)N[C@@H]2C(=O)N3[C@@H]2SC(C)(C)[C@@H]3C(=O)O)c2ccccc2)C(=O)C1=O [PIPERACILLIN]
≤ 4 µg/mL: Escherichia coli [10] | Escherichia coli [29]
64 µg/mL: Enterobacter cloacae [6] | Escherichia coli [7] | Escherichia coli [9]
≥ 128 µg/mL: all other assays above

Reference: ChEMBL document CHEMBL1275468, “Plasmid-mediated qnrB2 and carbapenemase gene bla(KPC-2) carried on the same plasmid in carbapenem-resistant ciprofloxacin-susceptible Enterobacter cloacae isolates” (2008)
